Screening results deposited in PubChem BioAssay by several laboratories.
Beta2AR agonist: human beta-2 adrenergic receptor agonism by FAP. Am2.2-beta2AR cells, FAP receptor internalization, flow cytometry. response, % (test concentration not listed). actives 0.43% (n = 340,000). AID 504454;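 active = response above a set limit, near 3 SD of response in nonfluorescent compounds, cut at about 42% in these data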
Dynein transport: blocks dynein driven cargo transport along microtubules. 3617.4 mouse cells, GR-EGFP nuclear translocation imaging; test concentration mostly 20 µM; stimulated with dexamethasone, 1 µM; stronger effect = lower value. actives 0.47% (n = 220,000). AID 1381. z-score, hits read low;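 active = plate z-score of nuclear minus cytoplasmic receptor signal below a set negative limit, without overly bright fluorescence or cell loss, cut at about -3.5 in these data, passing the limit was not always enough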;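 note: z-score of nuclear minus cytoplasmic ring GR-EGFP intensity difference per well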
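Medium: Induction medium lacking tetracycline, stripped serum | Probe or stimulus: 1.0 µM final dexamethasone stimulus | Schedule: 48 h induction, then 1 h compound, then 30 min agonist, 37 °C | Signal: Automated 10x imaging of fixed Hoechst-stained cells | Evaluation: Per-cell GR-EGFP intensity, nucleus versus surrounding cytoplasmic ring, well-averaged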
MEKK3 PB1 HTS: modulators (inhibitors or enhancers) of MEK5 binding to human MEKK3 PB1 domain; bead-based flow cytometry, Alexa488-MEK5 binding to MEKK3; actives lie on both sides; 0 = blocked by unlabeled MEK5, 100 = vehicle; binding response (% of control), % at 10 µM; actives 1.4% (n = 290,000); AID 1529;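 active = binding response more than 3 SD above or below the average of its plate-row segment, actives on both sides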;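 note: Alexa488 bead fluorescence after subtracting the streptavidin-only scavenger bead signal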
MEKK2 WT-MEK5: raises or lowers MEK5 binding to wildtype human MEKK2 PB1 domain. bead flow cytometry, Alexa488-MEK5 binding to MEKK2 WT; actives lie on both sides. binding response (% of control), % at 10 µM. actives 1.1% (n = 290,000). AID 1531; in the data active = binding response below about 67% or above about 130%
MEKK2 mut-MEK5: signal of MEK5 binding to mutant human MEKK2 PB1 domain. actives 0.35% (n = 290,000). bead flow cytometry, Alexa488-MEK5 binding to MEKK2 mutant. percent response, % at 10 µM; in the data active = percent response above about 24%, passing the limit was not always enough
ATG4B inh: inhibitors of human ATG4B cysteine protease. Q9Y4P1. ATG4B cleavage of LC3-PLA2, NBD-HPC fluorescence, 1 h. inhibition, % at 8.33 µM. actives 0.51% (n = 340,000); in the data active = inhibition above about 40%
Target sequence (Q9Y4P1 whole entry, looked up): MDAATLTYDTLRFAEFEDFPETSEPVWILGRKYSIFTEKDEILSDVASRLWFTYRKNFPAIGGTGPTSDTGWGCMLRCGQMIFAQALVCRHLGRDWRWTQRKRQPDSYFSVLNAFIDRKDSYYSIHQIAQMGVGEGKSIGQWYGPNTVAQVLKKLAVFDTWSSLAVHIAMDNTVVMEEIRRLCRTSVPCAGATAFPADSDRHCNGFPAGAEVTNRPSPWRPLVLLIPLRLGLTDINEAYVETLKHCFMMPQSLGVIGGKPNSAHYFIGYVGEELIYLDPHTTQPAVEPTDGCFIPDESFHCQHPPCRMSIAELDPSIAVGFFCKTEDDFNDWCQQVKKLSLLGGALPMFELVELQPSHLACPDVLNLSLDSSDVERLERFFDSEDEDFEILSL
MEKK2wt confirm: raises or lowers MEK5 binding to wildtype human MEKK2, retest; shares compounds with MEKK3 PB1 HTS; actives 2.4% (n = 5,900); binding response (% of control), % at 10 µM; AID 1892; bead flow cytometry, Alexa488-MEK5 binding to MEKK2 WT; actives lie on both sides; in the data active = binding response below about 16% or above about 210%; inactive = in between
MEKK2mut confirm: signal of MEK5 binding to mutant human MEKK2, retest | shares compounds with MEKK3 PB1 HTS | bead flow cytometry, Alexa488-MEK5 binding to MEKK2 mutant | percent response, % at 10 µM | actives 2% (n = 5,900) | AID 1893; in the data active = percent response mostly above about 71%, no sharp cut-off; inactive = mostly below about 38%;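 note: higher means compound restores mutant binding toward wildtype level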
MEKK3 confirm: MEKK3-MEK5 PB1 inhibition, single concentration confirmation | bead flow cytometry, Alexa488-MEK5 binding to MEKK3; stronger effect = lower value | shares compounds with MEKK3 PB1 HTS | binding response (% of control), % at 10 µM | actives 1.8% (n = 5,900) | AID 1894;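 active = binding response below 72% of control, or above a set upper limit, though filed actives all read lower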;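 note: 100% = DMSO only wells and 0% = binding blocked by excess unlabeled MEK5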
An asterisk follows results filed as active; nt = no result given; [ ] = remark or other dose. An excerpt weighted towards active compounds, which were near 2.9% of everything screened.

SMILES	Beta2AR agonist	Dynein transport	MEKK3 PB1 HTS	MEKK2 WT-MEK5	MEKK2 mut-MEK5	ATG4B inh	MEKK2wt confirm	MEKK2mut confirm	MEKK3 confirm
Cc1cn([C@H]2C[C@H](O)[C@@H](CCC(=O)NCCN3CCCCC3)O2)c(=O)[nH]c1=O	-5	nt	nt	nt	nt	-7	nt	nt	nt
CC(=O)Nc1cccc2c1C(=O)N(c1cccc(C)c1)C2=O	-4	0.76	73*[inhibitor]	84	8	-13	30	-20	53*
O=C(O)c1cccnc1SC1CC(=O)N(c2ccccc2)C1=O (stereo unspecified)	8	-0.085	128*	117	33	-6	95	-7	96
O=C(O)CC1SC(=Nc2ccc(O)cc2)NC1=O (stereo unspecified)	-2	-0.055	112	104	0	0	nt	nt	nt
Cc1ccc(CN2CCC(c3cc(-c4ccc(Cl)cc4)n[nH]3)CC2)cc1	-5	nt	106	167*	27*	-6	155	32	109
OCCN(CC(O)Cn1ccc2ccccc21)CC(O)Cn1ccc2ccccc21 (stereo unspecified)	0	-0.96	nt	nt	nt	-18	nt	nt	nt
O=C(Nc1ccc(Nc2ccccc2)cc1)C1CC1	4	-1.3	97	93	-1	-9	nt	nt	nt
Cc1occc1-c1nnc(SCC(=O)N2CCOCC2)n1CCc1ccccc1	0	1.1	113	111	5	2	nt	nt	nt
Cc1cccc(NC(=O)CCN2C(=O)C3C4C=CC(C4)C3C2=O)c1 (stereo unspecified)	3	-0.45	106	106	8	6	nt	nt	nt
CS(=O)(=O)c1ccccc1C(=O)N(CCC1=CCCCC1)c1c(N)n(Cc2ccccc2)c(=O)[nH]c1=O	1	nt	nt	nt	nt	1	nt	nt	nt
COC(=O)c1cc(OC)c(OC)cc1NC(=O)CN1CCCCC1	17	-0.31	-1.0*[inhibitor]	-4.0*[inhibitor]	-26	2	92	-10	88
O=C(CCNS(=O)(=O)c1ccc(Cl)cc1)N1CCN(c2ccccn2)CC1	0	nt	99	97	3	-2	nt	nt	nt
CCOC(=O)c1sc2nc(CSc3ccccc3)nc(N3CCCN(C)CC3)c2c1C	12	2.3	130*	134	1	-3	158	21	104
COC(=O)c1ccc(Nc2nnc(-c3ccc(C)c(S(=O)(=O)NCC4CCCO4)c3)c3ccccc23)cc1 (stereo unspecified)	2	-0.4	127	103	-1	10	nt	nt	nt
N#CC(C#N)=CNc1cccnc1	-7	-0.072	98	96	-3	-8	nt	nt	nt
Cc1cc(NC(=O)CSc2nc(-c3cccs3)cc(C(F)(F)F)n2)no1	-4	1.4	89	-7.0*[inhibitor]	-35	-5	96	0	100
COc1ccc(NC(=O)CC2C(=O)N(c3ccccc3)C(=O)N2CCc2cccs2)cc1 (stereo unspecified)	0	0.42	149*	102	0	3	105	5	105
COc1ccc(CCNC(=O)c2n[nH]c3ccccc23)cc1	-5	0.13	100	95	-5	0	nt	nt	nt
CCCc1c(O)nc(SCC(=O)O)[nH]c1=O	-4	-1.1	100	98	-2	1	nt	nt	nt
COc1ccc(NC(=O)c2sc3nc(Cc4ccccc4)cc(C(F)(F)F)c3c2N)cc1OC	6	1.3	159*	110	2	1	39	-25	35*
COc1ccc(NC(=O)CC2C(=O)N(c3ccc(Cl)cc3)C(=S)N2CCc2ccncc2)cc1 (stereo unspecified)	6	1.2	107	108	6	-11	nt	nt	nt
CC(C)CCNCC(O)CON=C1c2ccccc2-c2ccccc21 (stereo unspecified)	12	-0.9	98	161*	2	-5	144	21	104
CC(C)(C)NC(=O)NC(=O)COC(=O)COc1ccc(Cl)cc1Cl	0	-0.51	75*[inhibitor]	93	-3	-11	103	5	107
Cc1c(C#N)c(N=CN(C)C)c(C(=O)c2ccc(Br)cc2)n1-c1ccccc1	-7	0.2	103	69*[inhibitor]	2	-18	96	-1	102
Cc1ccc2c(c1)nnn2C1CCN(CC(=O)c2ccc(Cl)cc2)CC1	5	-0.73	129*	120	5	-9	102	4	101
SMILES	Beta2AR agonist	Dynein transport	MEKK3 PB1 HTS	MEKK2 WT-MEK5	MEKK2 mut-MEK5	ATG4B inh	MEKK2wt confirm	MEKK2mut confirm	MEKK3 confirm
COCCOC(=O)c1c(C)oc2ccc(NS(=O)(=O)c3ccccc3)cc12	-5	-1.5	100	98	0	-29	nt	nt	nt
O=C(CCNC(=O)c1ccccc1)Nc1ccc(F)c(Cl)c1	1	0.71	138*	108	1	2	103	5	102
O=c1ccc(=O)n(CCc2ccccn2)[nH]1	-3	nt	nt	nt	nt	-1	nt	nt	nt
O=C(NCC1CCCO1)C(=O)NCC(c1ccco1)N1CCN(c2ccccc2F)CC1 (stereo unspecified)	-4	-0.63	96	98	-2	2	nt	nt	nt
N#C/C(=C(/O)CCl)c1nc2ccccc2[nH]1	2	2.6	77	84	-10	-4	nt	nt	nt
COC(=O)c1cc(C(=O)NCc2ccccc2)c(=O)[nH]c1C	-7	-0.11	3.0*[inhibitor]	3.0*[inhibitor]	-19	0	100	-2	102
CCCCOC(=O)c1ccc(NC(=O)CSc2nnnn2C)cc1	0	-0.22	96	93	-7	-1	nt	nt	nt
CCN(c1ccccc1)S(=O)(=O)c1ccc(C(=O)N(CCCN(C)C)c2nc3c(C)cccc3s2)cc1	29	nt	103	154*	20	6	166	31	110
O=C(N/N=C/C1=C(N2CCOCC2)C(=C\c2ccccc2)/CC1)Nc1ccccc1	-9	0.27	101	101	0	5	nt	nt	nt
COc1ccc(C(=O)C(OC(=O)c2ccc(C)c(NC(C)=O)c2)c2ccccc2)cc1 (stereo unspecified)	-3	0.29	100	98	-2	-8	nt	nt	nt
CCC(C)NC(=O)C1CCN(S(=O)(=O)N2CCOCC2)CC1 (stereo unspecified)	-2	-0.52	98	94	-3	-5	nt	nt	nt
CCn1cc(Br)c(C(=O)Nc2cccc(Cl)c2)n1	-12	0.79	0.0*[inhibitor]	-5.0*[inhibitor]	-39	11	97	-5	95
